# Measured values taken from ChEMBL document CHEMBL3576819, “Design, synthesis, biological evaluation and molecular docking studies of phenylpropanoid derivatives as potent anti-hepatitis B virus agents” (Eur J Med Chem, 2015).
# Assays:
# Hepatitis B virus [1] = assay: Antiviral activity against Hepatitis B virus infected in human HepG2.2.15 cells assessed as cell survival at 150 uM after 9 days (reference value: 100%); type: functional; conditions: HepG2 2.2.15, 216 h
# Summary of the method: (§1)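 HepG2.2.15 cells (MEM, 10% FBS, 380 µg/ml G418, 37 °C, 5% CO2) seeded at 1×10^5 cells/ml, cultured 24 h, then exposed to various drug concentrations; drug-containing medium renewed every 3 d. OD read at 450 nm after 9 days; percent cell death calculated; CC50 = concentration killing 50% of cells. Means of at least two experiments.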
# Hepatitis B virus [2] = assay: Antiviral activity against Hepatitis B virus infected in human HepG2.2.15 cells assessed as inhibition of HBsAg secretion at 37.5 uM after 6 days by ELISA; type: functional; conditions: HepG2 2.2.15, 144 h
# Summary of the method: (§2)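 HepG2.2.15 cells (MEM, 10% FBS, 380 µg/ml G418) seeded at 1×10^5 cells/ml, held 24 h at 37 °C, then treated with various drug concentrations; medium with drug renewed every 3 d for up to 9 d. Culture medium sampled on days 3, 6 and 9, stored at -20 °C, and assayed for secreted antigen. Lamivudine as positive control; IC50 = 50% inhibition of secretion; means of at least two experiments.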
# Hepatitis B virus [3] = assay: Antiviral activity against Hepatitis B virus infected in human HepG2.2.15 cells assessed as inhibition of HBeAg secretion at 37.5 uM after 9 days by ELISA; type: functional; conditions: HepG2 2.2.15, 216 h; summary of the method: as §2
# Hepatitis B virus [4] = assay: Antiviral activity against Hepatitis B virus infected in human HepG2.2.15 cells assessed as inhibition of HBeAg secretion at 37.5 uM after 6 days by ELISA; type: functional; conditions: HepG2 2.2.15, 144 h; summary of the method: as §2
# Hepatitis B virus [5] = assay: Antiviral activity against Hepatitis B virus infected in human HepG2.2.15 cells assessed as inhibition of HBsAg secretion at 37.5 uM after 9 days by ELISA; type: functional; conditions: HepG2 2.2.15, 216 h; summary of the method: as §2
# Hepatitis B virus [6] = assay: Antiviral activity against Hepatitis B virus infected in human HepG2.2.15 cells assessed as inhibition of HBeAg secretion at 75 uM after 3 days by ELISA; type: functional; conditions: HepG2 2.2.15, 72 h; summary of the method: as §2
# Hepatitis B virus [7] = assay: Antiviral activity against Hepatitis B virus infected in human HepG2.2.15 cells assessed as cell survival at 300 uM after 9 days (reference value: 100%); type: functional; conditions: HepG2 2.2.15, 216 h; summary of the method: as §1
# Hepatitis B virus [8] = assay: Antiviral activity against Hepatitis B virus infected in human HepG2.2.15 cells assessed as inhibition of HBsAg secretion at 300 uM after 9 days by ELISA; type: functional; conditions: HepG2 2.2.15, 216 h; summary of the method: as §2
# Hepatitis B virus [9] = assay: Antiviral activity against Hepatitis B virus infected in human HepG2.2.15 cells assessed as inhibition of HBeAg secretion at 150 uM after 3 days by ELISA; type: functional; conditions: HepG2 2.2.15, 72 h; summary of the method: as §2
# Hepatitis B virus [10] = assay: Antiviral activity against Hepatitis B virus infected in human HepG2.2.15 cells assessed as inhibition of HBsAg secretion by ELISA; type: functional, organism-based; conditions: HepG2 2.2.15; summary of the method: as §2
# Hepatitis B virus [11] = assay: Antiviral activity against Hepatitis B virus infected in human HepG2.2.15 cells assessed as inhibition of HBsAg secretion at 150 uM after 3 days by ELISA; type: functional; conditions: HepG2 2.2.15, 72 h; summary of the method: as §2
# Hepatitis B virus [12] = assay: Antiviral activity against Hepatitis B virus infected in human HepG2.2.15 cells assessed as inhibition of HBsAg secretion at 300 uM after 6 days by ELISA; type: functional; conditions: HepG2 2.2.15, 144 h; summary of the method: as §2
# [13] = Selectivity index, ratio of CC50 for human HepG2.2.15 cells to IC50 for Hepatitis B virus infected in human HepG2.2.15 cells assessed as inhibition of HBsAg secretion; type: functional
# Summary of the method: (§3)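 Selectivity index computed as CC50/IC50, with CC50 from cell death of HepG2.2.15 cells after 9 days of treatment (OD 450 nm) and IC50 from 50% inhibition of HBeAg or HBsAg secretion in the same cells; medium with drug renewed every 3 d.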
# Hepatitis B virus [14] = assay: Antiviral activity against Hepatitis B virus infected in human HepG2.2.15 cells assessed as inhibition of HBsAg secretion at 75 uM after 9 days by ELISA; type: functional; conditions: HepG2 2.2.15, 216 h; summary of the method: as §2
# Hepatitis B virus [15] = assay: Antiviral activity against Hepatitis B virus infected in human HepG2.2.15 cells assessed as inhibition of HBsAg secretion at 150 uM after 9 days by ELISA; type: functional; conditions: HepG2 2.2.15, 216 h; summary of the method: as §2
# Hepatitis B virus [16] = assay: Antiviral activity against Hepatitis B virus infected in human HepG2.2.15 cells assessed as inhibition of HBsAg secretion at 75 uM after 6 days by ELISA; type: functional; conditions: HepG2 2.2.15, 144 h; summary of the method: as §2
# Hepatitis B virus [17] = assay: Antiviral activity against Hepatitis B virus infected in human HepG2.2.15 cells assessed as inhibition of HBsAg secretion at 37.5 uM after 3 days by ELISA; type: functional; conditions: HepG2 2.2.15, 72 h; summary of the method: as §2
# [18] = Cytotoxicity against human HepG2.2.15 cells assessed as cell death after 9 days by MTT assay; type: cell-based, HepG2 2.2.15; summary of the method: as §1
# Hepatitis B virus [19] = assay: Antiviral activity against Hepatitis B virus infected in human HepG2.2.15 cells assessed as inhibition of HBeAg secretion by ELISA; type: functional, organism-based; conditions: HepG2 2.2.15; summary of the method: as §2
# Hepatitis B virus [20] = assay: Antiviral activity against Hepatitis B virus infected in human HepG2.2.15 cells assessed as inhibition of HBeAg secretion at 150 uM after 9 days by ELISA; type: functional; conditions: HepG2 2.2.15, 216 h; summary of the method: as §2
# Hepatitis B virus [21] = assay: Antiviral activity against Hepatitis B virus infected in human HepG2.2.15 cells assessed as cell survival at 75 uM after 9 days (reference value: 100%); type: functional; conditions: HepG2 2.2.15, 216 h; summary of the method: as §1
# Hepatitis B virus [22] = assay: Antiviral activity against Hepatitis B virus infected in human HepG2.2.15 cells assessed as inhibition of HBeAg secretion at 150 uM after 6 days by ELISA; type: functional; conditions: HepG2 2.2.15, 144 h; summary of the method: as §2
# Hepatitis B virus [23] = assay: Antiviral activity against Hepatitis B virus infected in human HepG2.2.15 cells assessed as inhibition of HBeAg secretion at 300 uM after 9 days by ELISA; type: functional; conditions: HepG2 2.2.15, 216 h; summary of the method: as §2
# Hepatitis B virus [24] = assay: Antiviral activity against Hepatitis B virus infected in human HepG2.2.15 cells assessed as inhibition of HBeAg secretion at 37.5 uM after 3 days by ELISA; type: functional; conditions: HepG2 2.2.15, 72 h; summary of the method: as §2
# Hepatitis B virus [25] = assay: Antiviral activity against Hepatitis B virus infected in human HepG2.2.15 cells assessed as inhibition of HBeAg secretion at 300 uM after 6 days by ELISA; type: functional; conditions: HepG2 2.2.15, 144 h; summary of the method: as §2
# Hepatitis B virus [26] = assay: Antiviral activity against Hepatitis B virus infected in human HepG2.2.15 cells assessed as inhibition of HBsAg secretion at 150 uM after 6 days by ELISA; type: functional; conditions: HepG2 2.2.15, 144 h; summary of the method: as §2
# Hepatitis B virus [27] = assay: Antiviral activity against Hepatitis B virus infected in human HepG2.2.15 cells assessed as inhibition of HBsAg secretion at 300 uM after 3 days by ELISA; type: functional; conditions: HepG2 2.2.15, 72 h; summary of the method: as §2
# [28] = Selectivity index, ratio of CC50 for human HepG2.2.15 cells to IC50 for Hepatitis B virus infected in human HepG2.2.15 cells assessed as inhibition of HBeAg secretion; type: functional; summary of the method: as §3
# Hepatitis B virus [29] = assay: Antiviral activity against Hepatitis B virus infected in human HepG2.2.15 cells assessed as inhibition of HBeAg secretion at 300 uM after 3 days by ELISA; type: functional; conditions: HepG2 2.2.15, 72 h; summary of the method: as §2
# Hepatitis B virus [30] = assay: Antiviral activity against Hepatitis B virus infected in human HepG2.2.15 cells assessed as inhibition of HBsAg secretion at 75 uM after 3 days by ELISA; type: functional; conditions: HepG2 2.2.15, 72 h; summary of the method: as §2
# Hepatitis B virus [31] = assay: Antiviral activity against Hepatitis B virus infected in human HepG2.2.15 cells assessed as cell survival at 37.5 uM after 9 days (reference value: 100%); type: functional; conditions: HepG2 2.2.15, 216 h; summary of the method: as §1
# Hepatitis B virus [32] = assay: Antiviral activity against Hepatitis B virus infected in human HepG2.2.15 cells assessed as inhibition of HBeAg secretion at 75 uM after 6 days by ELISA; type: functional; conditions: HepG2 2.2.15, 144 h; summary of the method: as §2
# Hepatitis B virus [33] = assay: Antiviral activity against Hepatitis B virus infected in human HepG2.2.15 cells assessed as inhibition of HBeAg secretion at 75 uM after 9 days by ELISA; type: functional; conditions: HepG2 2.2.15, 216 h; summary of the method: as §2
compound,measurement,setting,value
O=C(/C=C/c1ccc2c(c1)OCO2)O/N=C/c1ccco1,viability at 150 µM,Hepatitis B virus [1],73.8%
same,inhibition at 37.5 µM,Hepatitis B virus [2],31.5%
same,inhibition at 37.5 µM,Hepatitis B virus [3],30.3%
same,inhibition at 37.5 µM,Hepatitis B virus [4],26%
same,inhibition at 37.5 µM,Hepatitis B virus [5],32.4%
same,inhibition at 75 µM,Hepatitis B virus [6],24.8%
same,viability at 300 µM,Hepatitis B virus [7],43%
same,inhibition at 300 µM,Hepatitis B virus [8],85.4%
same,inhibition at 150 µM,Hepatitis B virus [9],35.2%
same,IC50,Hepatitis B virus [10],64.6 µM
same,inhibition at 150 µM,Hepatitis B virus [11],42.9%
same,inhibition at 300 µM,Hepatitis B virus [12],79.5%
same,Ratio CC50/IC50,[13],7.42
same,inhibition at 75 µM,Hepatitis B virus [14],59.5%
same,inhibition at 150 µM,Hepatitis B virus [15],70.5%
same,inhibition at 75 µM,Hepatitis B virus [16],54.6%
same,inhibition at 37.5 µM,Hepatitis B virus [17],22.3%
same,CC50 at 216 h,[18],480 µM
same,IC50,Hepatitis B virus [19],81.8 µM
same,inhibition at 150 µM,Hepatitis B virus [20],59.1%
same,viability at 75 µM,Hepatitis B virus [21],85.5%
same,inhibition at 150 µM,Hepatitis B virus [22],56.5%
same,inhibition at 300 µM,Hepatitis B virus [23],86.7%
same,inhibition at 37.5 µM,Hepatitis B virus [24],16.9%
same,inhibition at 300 µM,Hepatitis B virus [25],71%
same,inhibition at 150 µM,Hepatitis B virus [26],70.4%
same,inhibition at 300 µM,Hepatitis B virus [27],57.9%
same,Ratio CC50/IC50,[28],5.86
same,inhibition at 300 µM,Hepatitis B virus [29],47.2%
same,inhibition at 75 µM,Hepatitis B virus [30],31.2%
same,viability at 37.5 µM,Hepatitis B virus [31],94.4%
same,inhibition at 75 µM,Hepatitis B virus [32],45.8%
same,inhibition at 75 µM,Hepatitis B virus [33],47%
